Laboratory results: ChEMBL document CHEMBL1667826, “Synthesis, modification, and evaluation of (R)-de-O-methyllasiodiplodin and analogs as nonsteroidal antagonists of mineralocorticoid receptor” (Bioorg Med Chem Lett, 2011)

Legend:
[1] = target: T1, Mineralocorticoid receptor (Rattus norvegicus, UniProt P22199); assay: Antagonist activity at rat mineralocorticoid receptor-ligand binding domain expressed in AH109 yeast cells co expressing pGADT7-hSRC-1 by two hybrid assay; type: cell-based
T1 sequence (P22199 whole entry): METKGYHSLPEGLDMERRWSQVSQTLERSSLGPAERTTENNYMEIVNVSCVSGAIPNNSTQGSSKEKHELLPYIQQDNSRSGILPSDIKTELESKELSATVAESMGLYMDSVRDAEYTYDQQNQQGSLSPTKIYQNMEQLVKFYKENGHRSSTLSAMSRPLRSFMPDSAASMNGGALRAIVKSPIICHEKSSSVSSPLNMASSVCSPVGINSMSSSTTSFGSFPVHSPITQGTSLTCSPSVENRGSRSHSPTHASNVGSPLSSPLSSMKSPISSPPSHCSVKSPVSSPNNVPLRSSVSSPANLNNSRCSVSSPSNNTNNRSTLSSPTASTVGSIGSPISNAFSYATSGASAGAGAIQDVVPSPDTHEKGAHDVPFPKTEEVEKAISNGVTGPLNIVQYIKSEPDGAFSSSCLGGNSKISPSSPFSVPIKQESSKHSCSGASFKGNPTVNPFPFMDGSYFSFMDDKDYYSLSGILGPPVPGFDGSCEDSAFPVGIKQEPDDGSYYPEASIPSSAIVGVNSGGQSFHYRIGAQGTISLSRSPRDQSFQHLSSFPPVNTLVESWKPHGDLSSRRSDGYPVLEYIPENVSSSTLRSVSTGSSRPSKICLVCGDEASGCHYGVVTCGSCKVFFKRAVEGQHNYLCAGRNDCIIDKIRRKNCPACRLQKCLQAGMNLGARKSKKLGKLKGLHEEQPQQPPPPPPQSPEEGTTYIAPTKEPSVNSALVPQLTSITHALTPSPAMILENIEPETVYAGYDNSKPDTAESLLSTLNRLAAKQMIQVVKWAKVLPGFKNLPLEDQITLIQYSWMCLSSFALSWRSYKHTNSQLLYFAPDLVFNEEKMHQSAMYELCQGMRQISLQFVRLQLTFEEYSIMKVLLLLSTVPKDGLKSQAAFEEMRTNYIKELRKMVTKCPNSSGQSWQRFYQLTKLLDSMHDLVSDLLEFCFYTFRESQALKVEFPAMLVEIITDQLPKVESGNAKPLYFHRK
Summary of the method: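 Yeast two-hybrid read-out of corticosterone-stimulated interaction between the MR ligand-binding domain and the SRC1 coactivator. Antagonism of this interaction is expressed as IC50.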

Glucocorticoid receptor = target: T2, Glucocorticoid receptor (Homo sapiens, UniProt P04150); assay: Inhibition of glucocorticoid receptor ligand binding domain expressed in HEK293T cells; type: cell-based; details: hek-293t
T2 sequence (P04150 whole entry): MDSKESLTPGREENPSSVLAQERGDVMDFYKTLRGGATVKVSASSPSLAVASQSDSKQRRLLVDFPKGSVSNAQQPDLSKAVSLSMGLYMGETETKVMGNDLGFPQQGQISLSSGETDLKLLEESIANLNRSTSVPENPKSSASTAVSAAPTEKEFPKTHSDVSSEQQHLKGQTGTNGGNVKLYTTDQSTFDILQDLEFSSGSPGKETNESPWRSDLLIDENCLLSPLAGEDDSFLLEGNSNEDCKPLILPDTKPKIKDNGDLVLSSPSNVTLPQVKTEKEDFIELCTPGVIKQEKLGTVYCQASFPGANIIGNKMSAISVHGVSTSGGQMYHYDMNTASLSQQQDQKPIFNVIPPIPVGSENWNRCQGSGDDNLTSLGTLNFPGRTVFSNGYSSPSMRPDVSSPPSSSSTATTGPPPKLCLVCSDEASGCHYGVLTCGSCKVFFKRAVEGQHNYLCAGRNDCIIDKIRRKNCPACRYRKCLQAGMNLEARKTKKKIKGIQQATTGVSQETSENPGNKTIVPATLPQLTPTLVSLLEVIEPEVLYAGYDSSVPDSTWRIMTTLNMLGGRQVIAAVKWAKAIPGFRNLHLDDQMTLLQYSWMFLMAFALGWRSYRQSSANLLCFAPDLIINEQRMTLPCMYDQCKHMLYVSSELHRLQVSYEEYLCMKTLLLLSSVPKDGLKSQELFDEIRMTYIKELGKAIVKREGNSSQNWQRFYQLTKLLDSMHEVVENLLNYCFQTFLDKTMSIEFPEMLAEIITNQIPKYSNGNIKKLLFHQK
Summary of the method: (§1)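 Mammalian one-hybrid assay in HEK293T cells transiently co-transfected with a UAS-TK-Luc reporter, pRL-SV40 and a pGAL4 fusion of the receptor LBD (ERα, GR or PR). The read-out is luciferase, measuring antagonism at each receptor.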

Estrogen receptor = target: T3, Estrogen receptor (Homo sapiens, UniProt P03372); assay: Inhibition of ERalpha ligand binding domain expressed in HEK293T cells; type: cell-based, HEK-293T; summary of the method: as §1
T3 sequence (P03372 whole entry): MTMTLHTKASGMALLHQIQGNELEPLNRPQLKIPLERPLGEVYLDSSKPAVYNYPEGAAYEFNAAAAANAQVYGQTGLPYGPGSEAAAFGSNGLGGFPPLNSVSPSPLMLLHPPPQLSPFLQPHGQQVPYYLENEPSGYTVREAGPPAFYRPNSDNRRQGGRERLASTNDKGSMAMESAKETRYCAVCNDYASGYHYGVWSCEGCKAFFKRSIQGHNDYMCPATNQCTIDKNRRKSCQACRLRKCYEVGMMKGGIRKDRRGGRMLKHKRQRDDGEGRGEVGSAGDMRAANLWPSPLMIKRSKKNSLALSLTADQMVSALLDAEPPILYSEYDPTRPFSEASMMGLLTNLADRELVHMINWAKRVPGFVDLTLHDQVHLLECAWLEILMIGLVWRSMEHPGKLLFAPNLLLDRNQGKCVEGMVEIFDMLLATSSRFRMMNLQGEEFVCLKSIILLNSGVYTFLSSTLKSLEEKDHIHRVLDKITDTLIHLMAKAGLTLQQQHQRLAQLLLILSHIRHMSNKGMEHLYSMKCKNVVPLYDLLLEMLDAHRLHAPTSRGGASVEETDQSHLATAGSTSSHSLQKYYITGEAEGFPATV

Progesterone receptor = target: T4, Progesterone receptor (Homo sapiens, UniProt P06401); assay: Inhibition of progesterone receptor ligand binding domain expressed in HEK293T cells; type: cell-based, HEK-293T; summary of the method: as §1
T4 sequence (P06401 whole entry): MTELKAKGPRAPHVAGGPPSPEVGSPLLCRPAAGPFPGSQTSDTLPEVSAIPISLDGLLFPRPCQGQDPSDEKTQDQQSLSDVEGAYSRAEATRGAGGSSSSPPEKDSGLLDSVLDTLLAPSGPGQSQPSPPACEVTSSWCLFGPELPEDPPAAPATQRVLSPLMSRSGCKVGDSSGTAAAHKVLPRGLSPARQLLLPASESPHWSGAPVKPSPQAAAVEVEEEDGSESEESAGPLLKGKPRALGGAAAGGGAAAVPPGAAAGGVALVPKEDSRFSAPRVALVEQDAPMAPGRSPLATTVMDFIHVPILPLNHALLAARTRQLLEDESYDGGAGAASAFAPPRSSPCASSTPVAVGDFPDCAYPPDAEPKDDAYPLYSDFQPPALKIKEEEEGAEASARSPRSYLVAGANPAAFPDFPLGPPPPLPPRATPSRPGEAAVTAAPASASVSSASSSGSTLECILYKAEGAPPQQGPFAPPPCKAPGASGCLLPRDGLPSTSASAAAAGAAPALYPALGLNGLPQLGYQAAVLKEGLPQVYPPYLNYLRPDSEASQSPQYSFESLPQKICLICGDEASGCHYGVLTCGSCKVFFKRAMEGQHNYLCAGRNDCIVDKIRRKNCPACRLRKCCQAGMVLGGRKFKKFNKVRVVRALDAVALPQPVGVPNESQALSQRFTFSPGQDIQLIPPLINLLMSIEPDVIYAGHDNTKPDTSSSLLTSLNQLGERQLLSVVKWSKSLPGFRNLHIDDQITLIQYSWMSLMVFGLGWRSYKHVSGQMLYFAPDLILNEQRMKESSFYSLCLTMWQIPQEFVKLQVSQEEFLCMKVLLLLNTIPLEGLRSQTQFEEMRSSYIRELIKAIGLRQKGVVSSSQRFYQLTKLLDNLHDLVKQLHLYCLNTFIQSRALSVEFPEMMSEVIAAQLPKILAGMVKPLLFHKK

SMILES | IC50 [1] | also measured
O=C1OCCCCCCCCc2cc(O)cc(O)c21 | Not Active | 
C[C@@H]1CCCCCCCc2cc(OC(=O)c3ccc(Cl)cc3)cc(OC(=O)c3ccc(Cl)cc3)c2C(=O)O1 | Not Active | 
CCCC(=O)Oc1cc2c(c(OC(=O)CCC)c1)C(=O)O[C@H](C)CCCCCCC2 | Not Active | 
CC(=O)Oc1cc2c(c(OC(C)=O)c1)C(=O)OCCCCCCCCCC2 |  | IC50 ([1]; read-out: IC50): 2.9 µM; IC50 (Glucocorticoid receptor): Not Active; IC50 (Estrogen receptor; read-out: IC50): > 10 µM; IC50 (Progesterone receptor; read-out: IC50): 3.22 µM
C[C@@H]1CCCCCCCc2cc(O)cc(O)c2C(=O)O1 |  | IC50 ([1]; read-out: IC50): 8.93 µM
O=C1OCCCCCCCCCCc2cc(O)cc(O)c21 | Not Active | 
O=C1OCCCCCCCCCc2cc(O)cc(O)c21 | Not Active | 
CCCOc1cc(O)c2c(c1)CCCCCCC[C@@H](C)OC2=O | Not Active | 
C=CCOc1cc(O)c2c(c1)CCCCCCC[C@@H](C)OC2=O | Not Active | 
CC(=O)Oc1cc2c(c(OC(C)=O)c1)C(=O)OCCCCCCCCC2 |  | IC50 ([1]; read-out: IC50): 0.82 µM; IC50 (Glucocorticoid receptor): Not Active; IC50 (Estrogen receptor; hek-293t): Not Active; IC50 (Progesterone receptor; read-out: IC50): 3.06 µM
COc1cc2c(c(OC)c1)C(=O)O[C@H](C)CCC/C=C\CC2 |  | IC50 ([1]; read-out: IC50): 16.6 µM
C=CCCC[C@@H](C)OC(=O)c1c(CCC=C)cc(OC)cc1OC | Not Active | 
C[C@@H]1CCCCCCCc2cc(OCc3ccccc3)cc(O)c2C(=O)O1 | Not Active | 
C[C@@H]1CCCCCCCc2cc(OC(=O)c3ccc(Br)cc3)cc(OC(=O)c3ccc(Br)cc3)c2C(=O)O1 | Not Active | 
C[C@@H]1CCCCCCCc2cc(OC(=O)c3ccccc3)cc(OC(=O)c3ccccc3)c2C(=O)O1 | Not Active | 
Cc1ccc(S(=O)(=O)Oc2cc3c(c(OS(=O)(=O)c4ccc(C)cc4)c2)C(=O)O[C@H](C)CCCCCCC3)cc1 |  | IC50 ([1]; read-out: IC50): 6.51 µM
CCCOc1cc2c(c(OCCC)c1)C(=O)O[C@H](C)CCCCCCC2 | Not Active | 

SMILES | IC50 [1] | also measured
CC(C)C(=O)Oc1cc2c(c(OC(=O)C(C)C)c1)C(=O)O[C@H](C)CCCCCCC2 | Not Active | 
C=CCOc1cc2c(c(OCC=C)c1)C(=O)O[C@H](C)CCCCCCC2 | Not Active | 
CC(=O)Oc1cc2c(c(OC(C)=O)c1)C(=O)OCCCCCCCC2 |  | IC50 ([1]; read-out: IC50): 1.11 µM; IC50 (Glucocorticoid receptor): Not Active; IC50 (Estrogen receptor; hek-293t): Not Active; IC50 (Progesterone receptor; hek-293t): Not Active
CCC(=O)Oc1cc2c(c(OC(=O)CC)c1)C(=O)O[C@H](C)CCCCCCC2 |  | IC50 ([1]; read-out: IC50): 31.7 µM
COc1cc2c(c(OC)c1)C(=O)O[C@H](C)CCCCCCC2 | Not Active | 
COc1cc(O)cc2c1C(=O)O[C@H](C)CCCCCCC2 | Not Active | 
CCCCOc1cc2c(c(OCCCC)c1)C(=O)O[C@H](C)CCCCCCC2 | Not Active | 
C[C@@H]1CCCCCCCc2cc(OCc3ccc([N+](=O)[O-])cc3)cc(OCc3ccc([N+](=O)[O-])cc3)c2C(=O)O1 | Not Active | 
CC(=O)Oc1cc2c(c(OC(C)=O)c1)C(=O)OCCCCCCC2 |  | IC50 ([1]; read-out: IC50): 0.58 µM; IC50 (Glucocorticoid receptor): Not Active; IC50 (Estrogen receptor; hek-293t): Not Active; IC50 (Progesterone receptor; hek-293t): Not Active
O=C1OCCCCCCCc2cc(O)cc(O)c21 | Not Active | 
COc1cc(O)c2c(c1)CCCCCCC[C@@H](C)OC2=O | Not Active | 
CCOc1cc(O)c2c(c1)CCCCCCC[C@@H](C)OC2=O | Not Active | 
CCOc1cc2c(c(OCC)c1)C(=O)O[C@H](C)CCCCCCC2 | Not Active | 
COc1cc2c(c(OC)c1)C(=O)O[C@H](C)CCC/C=C/CC2 | Not Active | 
C[C@@H]1CCCCCCCc2cc(OCc3ccccc3)cc(OCc3ccccc3)c2C(=O)O1 | Not Active | 
CC(=O)Oc1cc2c(c(OC(C)=O)c1)C(=O)O[C@H](C)CCCCCCC2 |  | IC50 ([1]; read-out: IC50): 2.78 µM; IC50 (Glucocorticoid receptor): Not Active; IC50 (Estrogen receptor; read-out: IC50): 8.36 µM; IC50 (Progesterone receptor; hek-293t): Not Active
